# Assay results: ChEMBL document CHEMBL3098111, “Discovery of 2,5-diarylnicotinamides as selective orexin-2 receptor antagonists (2-SORAs)” (Bioorg Med Chem Lett, 2013)
# How the values were obtained:
# Homo sapiens = species on record: Homo sapiens; test: Selectivity ratio of Ki for human orexin-1 receptor to Ki for human orexin-2 receptor
# How it was run: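 Radioligand binding: a high-affinity radioligand was bound to membranes from human cells overexpressing OX1R or OX2R, and inhibition of that binding was measured and expressed as Ki. The ratio is the OX1R Ki divided by the OX2R Ki.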
# [1] = target: T1, Orexin/Hypocretin receptor type 1 (Homo sapiens, UniProt O43613); test: Displacement of [3H]SB-674042 from human orexin-1 receptor after 60 mins by scintillation counting analysis
# T1 sequence (O43613 whole entry): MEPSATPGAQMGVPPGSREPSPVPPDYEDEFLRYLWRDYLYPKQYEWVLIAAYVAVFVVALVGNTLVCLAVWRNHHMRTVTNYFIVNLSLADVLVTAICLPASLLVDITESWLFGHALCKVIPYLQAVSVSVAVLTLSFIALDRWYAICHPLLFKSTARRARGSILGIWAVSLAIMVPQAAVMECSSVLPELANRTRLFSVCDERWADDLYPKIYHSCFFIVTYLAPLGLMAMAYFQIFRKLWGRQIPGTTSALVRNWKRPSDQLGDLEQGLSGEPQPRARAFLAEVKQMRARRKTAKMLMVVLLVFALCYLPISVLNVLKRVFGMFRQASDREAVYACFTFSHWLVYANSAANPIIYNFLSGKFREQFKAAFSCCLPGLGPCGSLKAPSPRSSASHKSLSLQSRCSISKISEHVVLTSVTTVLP
# How it was run: (§1)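 Radioligand binding on membranes from human cells overexpressing the orexin receptor. Inhibition of high-affinity radioligand binding measured and expressed as Ki.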
# Orexin receptor type 2 [2] = target: T2, Orexin receptor type 2 (Homo sapiens, UniProt O43614); test: Displacement of [3H]SB-674042 from human orexin-2 receptor after 60 mins by scintillation counting analysis; how it was run: as §1
# T2 sequence (O43614 whole entry): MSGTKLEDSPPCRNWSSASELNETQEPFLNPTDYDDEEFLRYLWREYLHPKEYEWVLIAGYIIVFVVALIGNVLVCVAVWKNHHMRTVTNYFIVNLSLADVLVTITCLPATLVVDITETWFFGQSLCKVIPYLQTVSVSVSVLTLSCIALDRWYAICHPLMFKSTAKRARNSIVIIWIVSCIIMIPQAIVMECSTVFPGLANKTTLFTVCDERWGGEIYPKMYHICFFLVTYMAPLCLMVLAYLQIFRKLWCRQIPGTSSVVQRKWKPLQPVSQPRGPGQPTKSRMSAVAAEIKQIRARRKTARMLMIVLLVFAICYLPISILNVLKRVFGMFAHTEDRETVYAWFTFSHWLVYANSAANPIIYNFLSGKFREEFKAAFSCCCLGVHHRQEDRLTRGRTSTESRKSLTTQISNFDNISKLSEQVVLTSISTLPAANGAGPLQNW
# [3] = Oral bioavailability in rat; assay type: ADME, organism-based; settings: in vivo
# [4] = Clearance in rat; assay type: ADME, organism-based; settings: in vivo
# [5] = Half life in rat; assay type: ADME, organism-based; settings: in vivo
# [6] = Ratio of drug level in brain to plasma in rat at 3 mg/kg, po after 1 hr; assay type: ADME, organism-based; design: dose 3 mg/kg, route oral; settings: read-out: BPR
# [7] = target: L-type calcium channel, phenylalkylamine binding site (Rattus norvegicus, UniProt P22002+P27732+Q02485); test: Inhibition of rat L-type calcium channel phenylalkylamine binding site at 10 uM relative to control
# [8] = target: L-type calcium channel, dihydropyridine binding site (Rattus norvegicus, UniProt P22002+P27732+Q02485); test: Inhibition of rat L-type calcium channel dihydropyridine binding site at 10 uM relative to control
# [9] = target: L-type calcium channel, benzothiazepine binding site (Rattus norvegicus, UniProt P22002+P27732+Q02485); test: Inhibition of rat L-type calcium channel benzothiazepine binding site at 10 uM relative to control
# MAO-B = MAO-B (Homo sapiens, UniProt P27338); test: Inhibition of human MAO-B at 10 uM relative to control
# MAO-B, sequence (P27338 whole entry): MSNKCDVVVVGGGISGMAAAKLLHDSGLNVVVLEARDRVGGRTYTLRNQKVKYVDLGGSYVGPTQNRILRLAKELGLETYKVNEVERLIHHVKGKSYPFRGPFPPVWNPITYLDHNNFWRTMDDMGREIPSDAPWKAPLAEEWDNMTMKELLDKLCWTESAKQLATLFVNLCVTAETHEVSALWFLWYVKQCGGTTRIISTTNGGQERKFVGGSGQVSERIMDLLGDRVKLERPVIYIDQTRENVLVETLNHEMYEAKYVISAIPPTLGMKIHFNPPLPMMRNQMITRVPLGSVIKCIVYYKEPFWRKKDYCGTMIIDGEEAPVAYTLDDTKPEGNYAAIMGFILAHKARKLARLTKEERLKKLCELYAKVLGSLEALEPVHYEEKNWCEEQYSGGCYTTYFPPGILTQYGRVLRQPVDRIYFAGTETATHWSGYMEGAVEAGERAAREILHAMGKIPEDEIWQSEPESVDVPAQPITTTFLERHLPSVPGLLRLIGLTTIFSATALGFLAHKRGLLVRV
# MAO-A = MAO-A (Homo sapiens, UniProt P21397); test: Inhibition of human MAO-A at 10 uM relative to control
# hERG (KCNH2) [10] = target: T3, hERG (KCNH2) (Homo sapiens, UniProt Q12809); test: Inhibition of human ERG at 10 uM relative to control
# T3 sequence (Q12809 whole entry): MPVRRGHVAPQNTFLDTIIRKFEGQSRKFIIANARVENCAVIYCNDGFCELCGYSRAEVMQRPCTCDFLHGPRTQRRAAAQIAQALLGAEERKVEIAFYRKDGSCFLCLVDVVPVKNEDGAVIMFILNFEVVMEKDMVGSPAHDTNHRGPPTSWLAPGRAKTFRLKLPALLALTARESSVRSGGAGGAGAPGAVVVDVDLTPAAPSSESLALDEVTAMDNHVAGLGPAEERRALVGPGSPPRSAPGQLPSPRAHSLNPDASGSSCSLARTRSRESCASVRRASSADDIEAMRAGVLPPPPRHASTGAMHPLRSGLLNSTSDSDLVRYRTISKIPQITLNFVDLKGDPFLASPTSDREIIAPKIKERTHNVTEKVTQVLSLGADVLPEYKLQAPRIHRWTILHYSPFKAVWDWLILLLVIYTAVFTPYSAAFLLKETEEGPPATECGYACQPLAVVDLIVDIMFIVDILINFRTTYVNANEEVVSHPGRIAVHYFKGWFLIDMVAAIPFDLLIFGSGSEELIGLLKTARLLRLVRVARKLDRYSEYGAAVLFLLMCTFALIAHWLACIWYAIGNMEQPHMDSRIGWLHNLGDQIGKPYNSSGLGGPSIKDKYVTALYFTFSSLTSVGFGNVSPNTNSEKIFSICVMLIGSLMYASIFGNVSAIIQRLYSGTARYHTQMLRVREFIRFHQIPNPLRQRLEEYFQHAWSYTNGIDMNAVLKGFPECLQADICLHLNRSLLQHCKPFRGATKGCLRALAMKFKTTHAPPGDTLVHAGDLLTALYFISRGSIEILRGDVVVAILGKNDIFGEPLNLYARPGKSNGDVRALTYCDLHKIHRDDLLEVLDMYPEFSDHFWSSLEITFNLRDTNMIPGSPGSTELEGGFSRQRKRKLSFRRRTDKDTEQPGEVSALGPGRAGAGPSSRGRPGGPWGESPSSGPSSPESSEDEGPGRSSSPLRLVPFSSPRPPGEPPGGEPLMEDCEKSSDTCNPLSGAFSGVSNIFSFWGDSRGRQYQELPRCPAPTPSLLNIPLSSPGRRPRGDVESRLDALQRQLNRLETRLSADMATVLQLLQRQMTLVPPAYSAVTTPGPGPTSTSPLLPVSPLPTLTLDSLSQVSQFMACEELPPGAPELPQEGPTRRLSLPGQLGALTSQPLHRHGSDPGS
# [11] = Cmax in rat EEG model at 15 mg/kg, po; assay type: ADME, organism-based; design: dose 15 mg/kg, route oral; settings: in vivo
# [12] = AUC in rat EEG model at 15 mg/kg, po; assay type: ADME, organism-based; design: dose 15 mg/kg, route oral; settings: in vivo
# Nucleic Acid = test: Ratio of drug level in CSF to plasma in rat at 3 mg/kg, po after 1 hr; assay type: ADME, organism-based; design: dose 3 mg/kg, route oral
# MDR1 (P-gp, ABCB1) = MDR1 (P-gp, ABCB1) (Homo sapiens, UniProt P08183); test: Activity at human MDR1 expressed in pig LLC-PK cells assessed as efflux ratio of permeability from basolateral to apical side over apical to basolateral side; assay type: ADME, cell-based; settings: LLC-PK1
# MDR1 (P-gp, ABCB1), sequence (P08183 whole entry): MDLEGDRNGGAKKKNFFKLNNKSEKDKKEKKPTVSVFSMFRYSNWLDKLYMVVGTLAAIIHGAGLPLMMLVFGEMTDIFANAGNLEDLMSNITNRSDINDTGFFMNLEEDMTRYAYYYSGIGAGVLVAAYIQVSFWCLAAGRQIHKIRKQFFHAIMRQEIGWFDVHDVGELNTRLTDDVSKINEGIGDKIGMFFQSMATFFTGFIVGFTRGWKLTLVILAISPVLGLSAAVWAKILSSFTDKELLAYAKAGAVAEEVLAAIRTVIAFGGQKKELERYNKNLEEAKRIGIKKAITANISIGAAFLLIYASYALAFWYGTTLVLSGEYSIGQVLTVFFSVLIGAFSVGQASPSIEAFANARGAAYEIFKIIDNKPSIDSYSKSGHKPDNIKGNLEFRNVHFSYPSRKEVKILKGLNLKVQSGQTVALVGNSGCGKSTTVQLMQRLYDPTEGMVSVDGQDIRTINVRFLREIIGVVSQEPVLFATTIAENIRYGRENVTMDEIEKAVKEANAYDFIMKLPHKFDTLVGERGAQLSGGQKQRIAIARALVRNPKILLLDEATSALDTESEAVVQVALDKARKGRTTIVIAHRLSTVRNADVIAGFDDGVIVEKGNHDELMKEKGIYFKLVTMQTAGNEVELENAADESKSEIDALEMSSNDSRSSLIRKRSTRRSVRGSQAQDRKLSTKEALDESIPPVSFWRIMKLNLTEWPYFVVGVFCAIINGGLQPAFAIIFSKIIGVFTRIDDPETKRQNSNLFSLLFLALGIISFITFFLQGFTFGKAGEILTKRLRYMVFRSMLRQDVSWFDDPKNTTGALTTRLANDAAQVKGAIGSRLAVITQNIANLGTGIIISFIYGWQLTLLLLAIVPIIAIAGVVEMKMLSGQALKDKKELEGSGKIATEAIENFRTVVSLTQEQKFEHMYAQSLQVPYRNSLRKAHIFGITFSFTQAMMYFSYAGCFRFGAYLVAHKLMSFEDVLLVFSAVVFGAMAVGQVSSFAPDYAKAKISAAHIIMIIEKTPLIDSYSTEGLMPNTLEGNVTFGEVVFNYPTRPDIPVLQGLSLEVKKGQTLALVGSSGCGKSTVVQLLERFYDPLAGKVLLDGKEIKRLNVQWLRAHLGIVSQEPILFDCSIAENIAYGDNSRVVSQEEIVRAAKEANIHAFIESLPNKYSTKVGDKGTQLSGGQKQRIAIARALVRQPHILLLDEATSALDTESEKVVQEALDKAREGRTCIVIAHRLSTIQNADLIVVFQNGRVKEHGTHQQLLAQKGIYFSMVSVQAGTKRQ
# [13] = Fraction unbound in rat plasma by equilibrium dialysis method; assay type: ADME, cell-free
# [14] = Lipophilicity, log P of the compound; assay type: physicochemical; settings: octanol/water
# [15] = Fraction unbound in human plasma by equilibrium dialysis method; assay type: ADME, cell-free
# [16] = target: T1, Orexin/Hypocretin receptor type 1; test: Antagonist activity at human orexin-1 receptor assessed as inhibition of orexin-A-induced intracellular calcium mobilization after 30 mins by cell-based FLIPR assay; assay type: functional
# How it was run: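 Cell-based FLIPR functional assay in orexin receptor-expressing cells, with Ca2+ flux as the read-out of orexin-driven receptor activation.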
# Orexin receptor type 2 [17] = target: T2, Orexin receptor type 2; test: Antagonist activity at human orexin-2 receptor assessed as inhibition of orexin-A-induced intracellular calcium mobilization after 30 mins by cell-based FLIPR assay; assay type: functional
# [18] = target: 5-hydroxytryptamine receptor 2B (Homo sapiens, UniProt P41595); test: Inhibition of human 5-HT2B receptor
# 5-hydroxytryptamine receptor 2B, sequence (P41595 whole entry): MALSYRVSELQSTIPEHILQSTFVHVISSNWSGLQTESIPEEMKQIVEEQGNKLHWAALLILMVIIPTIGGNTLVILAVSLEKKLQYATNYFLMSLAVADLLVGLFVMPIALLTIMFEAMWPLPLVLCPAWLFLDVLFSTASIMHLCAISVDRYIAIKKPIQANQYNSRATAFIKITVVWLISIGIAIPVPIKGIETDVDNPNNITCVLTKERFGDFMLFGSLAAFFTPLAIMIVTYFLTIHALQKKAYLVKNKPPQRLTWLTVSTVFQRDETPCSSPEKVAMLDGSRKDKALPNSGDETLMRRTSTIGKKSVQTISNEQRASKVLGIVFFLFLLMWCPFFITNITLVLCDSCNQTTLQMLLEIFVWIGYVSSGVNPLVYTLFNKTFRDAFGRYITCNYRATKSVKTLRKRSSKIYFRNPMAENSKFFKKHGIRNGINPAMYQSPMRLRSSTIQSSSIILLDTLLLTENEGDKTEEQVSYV
# [19] = target: Voltage-gated inwardly rectifying potassium channel KCNH2 (Homo sapiens, UniProt Q12809); test: Inhibition of human ERG
# [20] = target: 5-hydroxytryptamine receptor 1A (Homo sapiens, UniProt P08908); test: Inhibition of human 5-HT1A receptor
# 5-hydroxytryptamine receptor 1A, sequence (P08908 whole entry): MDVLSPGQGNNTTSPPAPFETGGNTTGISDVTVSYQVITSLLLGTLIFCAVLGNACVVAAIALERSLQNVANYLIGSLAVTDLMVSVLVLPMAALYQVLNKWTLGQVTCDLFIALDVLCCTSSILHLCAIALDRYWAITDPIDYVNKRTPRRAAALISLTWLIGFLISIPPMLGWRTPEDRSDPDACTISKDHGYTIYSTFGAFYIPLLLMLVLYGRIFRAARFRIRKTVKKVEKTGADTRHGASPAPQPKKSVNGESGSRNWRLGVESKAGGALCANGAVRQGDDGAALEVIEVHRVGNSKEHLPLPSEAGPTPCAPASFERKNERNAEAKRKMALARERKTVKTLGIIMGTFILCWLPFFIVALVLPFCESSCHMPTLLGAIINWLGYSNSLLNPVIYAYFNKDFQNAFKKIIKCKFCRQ
# [21] = target: 5-hydroxytryptamine receptor 1B (Rattus norvegicus, UniProt P28564); test: Inhibition of rat 5-HT1B receptor
# 5-hydroxytryptamine receptor 1B, sequence (P28564 whole entry): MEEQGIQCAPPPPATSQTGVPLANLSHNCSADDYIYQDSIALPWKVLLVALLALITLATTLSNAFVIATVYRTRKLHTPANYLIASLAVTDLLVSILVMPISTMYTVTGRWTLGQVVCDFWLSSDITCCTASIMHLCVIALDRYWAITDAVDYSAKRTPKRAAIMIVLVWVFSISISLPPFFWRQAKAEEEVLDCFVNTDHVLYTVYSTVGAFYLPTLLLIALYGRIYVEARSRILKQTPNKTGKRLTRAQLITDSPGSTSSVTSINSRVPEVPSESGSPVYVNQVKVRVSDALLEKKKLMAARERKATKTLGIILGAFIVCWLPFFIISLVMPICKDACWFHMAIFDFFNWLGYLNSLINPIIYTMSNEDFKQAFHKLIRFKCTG
# [22] = Inhibition of rabbit monoamine transporter; design: species or system Oryctolagus cuniculus
# Mu-type opioid receptor = Mu-type opioid receptor (Homo sapiens, UniProt P35372); test: Inhibition of human mu opioid receptor
# Mu-type opioid receptor, sequence (P35372 whole entry): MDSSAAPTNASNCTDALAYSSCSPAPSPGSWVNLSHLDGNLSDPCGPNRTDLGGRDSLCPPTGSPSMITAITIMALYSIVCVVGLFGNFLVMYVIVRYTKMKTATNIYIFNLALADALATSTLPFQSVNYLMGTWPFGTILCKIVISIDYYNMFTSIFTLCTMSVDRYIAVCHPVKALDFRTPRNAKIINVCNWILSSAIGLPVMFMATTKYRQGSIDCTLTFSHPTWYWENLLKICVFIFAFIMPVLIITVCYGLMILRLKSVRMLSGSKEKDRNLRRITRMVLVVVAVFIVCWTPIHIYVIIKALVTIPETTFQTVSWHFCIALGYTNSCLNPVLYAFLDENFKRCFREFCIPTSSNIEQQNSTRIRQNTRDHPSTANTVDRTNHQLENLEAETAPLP
# D(3) dopamine receptor = D(3) dopamine receptor (Homo sapiens, UniProt P35462); test: Inhibition of human dopamine D3 receptor
# D(3) dopamine receptor, sequence (P35462 whole entry): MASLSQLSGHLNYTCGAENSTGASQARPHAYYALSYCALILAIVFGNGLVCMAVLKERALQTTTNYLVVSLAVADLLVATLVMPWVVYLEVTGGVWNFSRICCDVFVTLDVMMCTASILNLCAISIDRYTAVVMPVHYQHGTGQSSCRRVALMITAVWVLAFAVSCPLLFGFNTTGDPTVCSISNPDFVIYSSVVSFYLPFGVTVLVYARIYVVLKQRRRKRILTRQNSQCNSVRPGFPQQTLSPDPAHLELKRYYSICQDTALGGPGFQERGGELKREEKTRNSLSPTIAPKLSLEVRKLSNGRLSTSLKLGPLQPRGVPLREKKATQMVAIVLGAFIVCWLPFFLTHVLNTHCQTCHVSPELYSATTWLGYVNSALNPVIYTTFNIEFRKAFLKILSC
# [23] = Inhibition of guinea pig adenosine transporter; design: species or system Cavia porcellus
# hERG (KCNH2) [24] = target: T3, hERG (KCNH2); test: Inhibition of human ERG at 10 nM relative to control
# hERG (KCNH2) [25] = target: T3, hERG (KCNH2); test: Inhibition of human ERG at 0.1 uM relative to control
# hERG (KCNH2) [26] = target: T3, hERG (KCNH2); test: Inhibition of human ERG at 1 uM relative to control
# [27] = Bioavailability in rat at 10 mg/kg; assay type: ADME, organism-based; settings: in vivo
# [28] = Clearance in rat at 10 mg/kg; assay type: ADME, organism-based; design: dose 10 mg/kg; settings: in vivo
compound,measurement,setting,value
Cc1cc(C)cc(-c2cnc(-c3cccnc3)c(C(=O)NCc3ccc(C(F)(F)F)c(F)c3)c2)c1,Ratio Ki,Homo sapiens,58
same,Ki,[1],236 nM
same,Ki,Orexin receptor type 2 [2],4.1 nM
COc1ccc(CNC(=O)c2cc(-c3cc(F)cc(F)c3)cnc2-c2cccnc2)cc1OC,Ratio Ki,Homo sapiens,620
same,Ki,[1],5150 nM
same,Ki,Orexin receptor type 2 [2],8.3 nM
COc1ccc(CNC(=O)c2cc(-c3cc(C)cc(C)c3)cnc2-c2cccnc2)cc1,Ratio Ki,Homo sapiens,135
same,Ki,[1],2980 nM
same,Ki,Orexin receptor type 2 [2],22 nM
COc1cccc(CNC(=O)c2cc(-c3cc(C)cc(C)c3)cnc2-c2cccnc2)c1,Ratio Ki,Homo sapiens,83
same,Ki,[1],3350 nM
same,Ki,Orexin receptor type 2 [2],40.5 nM
Cc1cc(C)cc(-c2cnc(-c3cccnc3)c(C(=O)NCc3ccc4c(c3)OCO4)c2)c1,Ratio Ki,Homo sapiens,208
same,Ki,[1],3550 nM
same,Ki,Orexin receptor type 2 [2],17 nM
COc1ccc(CNC(=O)c2cc(-c3cc(C(F)(F)F)cc(C(F)(F)F)c3)cnc2-c2cccnc2)cc1OC,Ratio Ki,Homo sapiens,537
same,Ki,[1],65000 nM
same,Ki,Orexin receptor type 2 [2],121 nM
Cc1cc(C)cc(-c2cnc(-c3cccnc3)c(C(=O)N(C)Cc3ccc4c(c3)OCO4)c2)c1,Ratio Ki,Homo sapiens,3.3
same,Ki,[1],1900 nM
same,Ki,Orexin receptor type 2 [2],580 nM
Cc1cc(C)cc(-c2cnc(-c3cccnc3)c(C(=O)NCc3ccc(F)c(C)c3)c2)c1,Ratio Ki,Homo sapiens,61
same,Ki,[1],1100 nM
same,Ki,Orexin receptor type 2 [2],18 nM
COc1ccc(CNC(=O)c2cc(-c3cc(C)cc(F)c3)cnc2-c2cccnc2)cc1OC,Ratio Ki,Homo sapiens,1340
same,Ki,[1],1070 nM
same,Ki,Orexin receptor type 2 [2],0.8 nM
COc1ccc(CNC(=O)c2cc(-c3cccc(Cl)c3)cnc2-c2cccnc2)cc1OC,Ratio Ki,Homo sapiens,574
same,Ki,[1],747 nM
same,Ki,Orexin receptor type 2 [2],1.3 nM
Cc1cc(C)cc(-c2cnc(-c3cccnc3)c(C(=O)NCc3ccc(N(C)C)cc3)c2)c1,Ratio Ki,Homo sapiens,174
same,Ki,[1],833 nM
same,Ki,Orexin receptor type 2 [2],4.8 nM
COc1ccc(CNC(=O)c2cc(-c3cc(Cl)cc(Cl)c3)cnc2-c2cccnc2)cc1OC.Cl,bioavailability,[3],55%
same,clearance,[4],39 mL/min/kg
same,half-life,[5],54 min
same,Kp at 1 h,[6],0.19
COc1ccc(CNC(=O)c2cc(-c3cc(Cl)cc(Cl)c3)cnc2-c2cccnc2)cc1OC,inhibition at 10 µM,[7],4%
same,inhibition at 10 µM,[8],24%
same,inhibition at 10 µM,[9],1%
same,inhibition at 10 µM,MAO-B,31%
same,inhibition at 10 µM,MAO-A,41%
same,inhibition at 10 µM,hERG (KCNH2) [10],58%
same,Cmax,[11],2300 nM
same,AUC,[12],9 µM·h
same,Ratio,Nucleic Acid,0.2%
same,efflux ratio,"MDR1 (P-gp, ABCB1)",6.4
same,fraction unbound,[13],0.047
same,logP,[14],3.6
same,fraction unbound,[15],0.032
same,IC50,[16],292 nM
same,IC50,Orexin receptor type 2 [17],12 nM
same,Ki,[1],94.5 nM
same,Ki,Orexin receptor type 2 [2],0.07 nM
same,IC50,[18],1040 nM
same,Ki,[18],662 nM
same,IC50,[19],6.95 µM
same,IC50,[20],2300 nM
same,Ki,[20],1310 nM
same,IC50,[21],2400 nM
same,Ki,[21],2280 nM
same,IC50,[22],8.21 µM
same,Ki,[22],6.82 µM
same,IC50,Mu-type opioid receptor,5.02 µM
same,Ki,Mu-type opioid receptor,2040 nM
same,IC50,D(3) dopamine receptor,9.54 µM
same,Ki,D(3) dopamine receptor,3.24 µM
same,IC50,[23],2530 nM
same,Ki,[23],866 nM
same,inhibition at 0.01 µM,hERG (KCNH2) [24],3%
same,inhibition at 0.1 µM,hERG (KCNH2) [25],12%
same,inhibition at 1 µM,hERG (KCNH2) [26],17%
Cc1cc(C)cc(-c2cnc(-c3cccnc3)c(C(=O)N(C)Cc3ccc4nccnc4c3)c2)c1,Ratio Ki,Homo sapiens,92
same,Ki,[1],7250 nM
same,Ki,Orexin receptor type 2 [2],78.5 nM
COc1ccc(CNC(=O)c2cc(-c3cc(F)cc(Cl)c3)cnc2-c2cccnc2)cc1OC,Ratio Ki,Homo sapiens,1810
same,Ki,[1],1090 nM
same,Ki,Orexin receptor type 2 [2],0.6 nM
COc1ccc(CNC(=O)c2cc(-c3cc(C)cc(C)c3)cnc2-c2cccnc2)cc1OC,bioavailability,[27],12%
same,clearance,[28],66 mL/min/kg
same,Ratio Ki,Homo sapiens,660
same,Ki,[1],462 nM
same,Ki,Orexin receptor type 2 [2],0.7 nM
Cc1cc(C)cc(-c2cnc(-c3cccnc3)c(C(=O)NCc3ccc4c(c3)CCN4C)c2)c1,Ratio Ki,Homo sapiens,91
same,Ki,[1],273 nM
same,Ki,Orexin receptor type 2 [2],3 nM
